Molecules are shown by their SMILES. Values after ≈ are worked out from the molar mass of the structure shown.

Data set [1] can be described thus: Solubility of 10 mg compound in aqueous buffer at pH 7.3 and 37 degree Centigrade after 8.0 hr. To be noted: read-out: Concentration. The class given is physicochemical. The essentials:
(§1)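 Crystalline compound (stated amount) was agitated in 1 mL phosphate-buffered saline (NaH2PO4/NaCl, pH 7.3) at 37 °C. At each time point samples were centrifuged 5 min at 14000 rpm. Supernatant was diluted in mobile phase and quantified by HPLC against standards. Concentrations were corrected for prodrug decomposition.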

Data set [2] can be described thus: Compound was evaluated for the octanol/water partition coefficient at 37 degree Celsius at 24.5 hour. The class given is physicochemical. The essentials: (§2)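 Dilute aqueous solutions were equilibrated with 1-octanol at 37 °C. At each sampling interval the tubes were centrifuged. Aliquots of the octanol layer, then of the water layer, were diluted into methanol and stored at -20 °C for analysis.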

The nature of data set [3]: Solubility of 10 mg compound in aqueous buffer at pH 7.3 and 37 degree Celsius after 13.5 hr. The class given is physicochemical. To be noted: read-out: Concentration. The essentials: as §1
A short description of data set [4]: Compound was evaluated for the octanol/water partition coefficient at 37 degree Celsius at 3.0 hr. The class given is physicochemical. The essentials:
as §2

Data set [5] in a line: Compound was evaluated for the octanol/water partition coefficient at 37 degree Celsius at 4.5 hour. The class given is physicochemical. The essentials: as §2
In data set [6] the test system is Human alphaherpesvirus 1. In words: virus rating as the measure of the activity against herpes simplex virus type 1(strain 377). The class given is functional.
The nature of data set [7]: Solubility of 10 mg compound in aqueous buffer at pH 7.3 and 37 degree Celsius after 4.0 hr. The class given is physicochemical. To be noted: read-out: Concentration. The essentials: as §1
The subject of data set [8] is Human alphaherpesvirus 1. In words: In vitro activity against herpes simplex virus type 1(strain 377) and the minimum inhibitory concentration was determined. The class given is functional.
The nature of data set [9]: Compound was evaluated for the octanol/water partition coefficient at 37 degree Celsius at 1.0hr. The class given is physicochemical. To be noted: 1 h. The essentials:
as §2

Data set [10] is described as follows: Solubility of 20 mg compound in aqueous buffer at pH 7.3 and 37 degree Celsius after 13.5 hr. To be noted: read-out: Concentration. The class given is physicochemical. The essentials: as §1
Data set [11] can be described thus: Solubility of 20 mg compound in aqueous buffer at pH 7.3 and 37 degree Celsius after 4.0 hr. The class given is physicochemical. To be noted: read-out: Concentration. The essentials: as §1
Data set [12] is described as follows: Solubility of 20 mg compound in aqueous buffer at pH 7.3 and 37 degree Centigrade after 8.0 hr. The class given is physicochemical. To be noted: read-out: Concentration. The essentials:
as §1

Data set [13] is described as follows: Compound was evaluated for the octanol/water partition coefficient at 37 degree Celsius at 10.5 hour. The class given is physicochemical. The essentials:
as §2

A short description of data set [14]: Solubility of 150 mg compound in aqueous buffer at pH 7.3 and 37 degree Celsius after 4.0 hr. The class given is physicochemical. To be noted: read-out: Concentration. The essentials: as §1
Data set [15] is described as follows: Solubility of 150 mg compound in aqueous buffer at pH 7.3 and 37 degree Celsius after 8.0 hr. The class given is physicochemical. To be noted: read-out: Concentration. The essentials:
as §1

Data set [16] has as its system Human alphaherpesvirus 1. Nature of the data set: Compound was evaluated for its activity against herpes simplex virus type 1(strain 377) and the minimum inhibitory concentration was determined. The class given is functional.

Take `CCCC(=O)O[C@H]1C(n2cnc3c(N)ncnc32)O[C@H](CO)[C@@H]1O` (some centres undefined): the solubility at 8 h in data set [1] amounted to 3.54 mg/mL (≈ 10.5 mM). In addition, the Partition coefficient in data set [2] is listed as 0.975; in [4], 0.911; in data set [5] it was 0.969. Besides, in data set [3], the solubility at 13.5 h is 3.31 mg/mL (≈ 9.81 mM). The molecule further registered a VR in the data set on Human alphaherpesvirus 1 [6] of 1.5. For the same molecule, the solubility at 4 h in data set [7] came to 3.38 mg/mL (≈ 10 mM). Further, in the data set on Human alphaherpesvirus 1 [8], the MIC50 is 71.9 µg/mL (≈ 0.213 mM).
Take `CCCCC(=O)O[C@H]1C(n2cnc3c(N)ncnc32)O[C@H](CO)[C@@H]1O` (some centres undefined): the Partition coefficient was 2.5 in [9]; 2.8 in data set [2]; 2.5 in [4]; 2.2 in data set [5]; 3 in data set [13]. For the same molecule, in data set [10], the solubility at 13.5 h was found to be 11 mg/mL (≈ 31.3 mM). Moreover, in data set [11], the solubility at 4 h was found to be 9.28 mg/mL (≈ 26.4 mM). In addition, the VR with Human alphaherpesvirus 1 [6] amounted to 2.6. In addition, the solubility at 8 h in [12] worked out at 10.8 mg/mL (≈ 30.7 mM). Moreover, the MIC50 against Human alphaherpesvirus 1 [8] turned out to be 56.8 µg/mL (≈ 0.162 mM).
For the molecule `CCC(=O)O[C@H]1C(n2cnc3c(N)ncnc32)O[C@H](CO)[C@@H]1O` (some centres undefined), the Partition coefficient in data set [9] is reported as 0.336; in data set [2] it was 0.329; in data set [4], 0.359; in [5], 0.318; in data set [13], 0.335. The solubility at 13.5 h in data set [10] came to 13 mg/mL (≈ 40.2 mM). For the same molecule, the solubility at 4 h in data set [11] came to 11.1 mg/mL (≈ 34.3 mM). The molecule also returned a VR with Human alphaherpesvirus 1 [6] of 1.9. The solubility at 8 h in [12] was 11 mg/mL (≈ 34 mM). The molecule further came in with an MIC50 with Human alphaherpesvirus 1 [8] of 29.3 µg/mL (≈ 0.0906 mM).
As to `CC(=O)O[C@H]1C(n2cnc3c(N)ncnc32)O[C@H](CO)[C@@H]1O` (some centres undefined), the Partition coefficient in data set [9] is listed as 0.149; in [2], 0.122; in data set [4], 0.134; in data set [5], 0.118; in data set [13], 0.127. Also, the solubility at 4 h in data set [14] is 93.6 mg/mL (≈ 303 mM). Also, in data set [15], the solubility at 8 h came out at 93.6 mg/mL (≈ 303 mM). The same molecule registered a VR in the data set with Human alphaherpesvirus 1 [6] of 2.3. This molecule also returned an MIC50 against Human alphaherpesvirus 1 [8] of 26.2 µg/mL (≈ 0.0847 mM).
Regarding `Nc1ncnc2c1ncn2[C@@H]1O[C@H](CO)[C@@H](O)[C@@H]1O` [VIDARABINE], the MIC50 in the data set with Human alphaherpesvirus 1 [16] was 9.5 µg/mL (≈ 0.0355 mM). The molecule further registered a VR with Human alphaherpesvirus 1 [6] of 2.

(Values after ChEMBL document CHEMBL1122785, “Synthesis and evaluation of a series of 2'-O-acyl derivatives of 9-beta-D-arabinofuranosyladenine as antiherpes agents” (J Med Chem, 1984).)
